Laboratory results taken from ChEMBL document CHEMBL1123369, “Synthesis and structure-activity relationships of new arylfluoronaphthyridine antibacterial agents” (1986).
Values after ≈ are worked out from the molar mass of the structure shown.

Assays:
Assay type in all cases: functional
Klebsiella pneumoniae = test: In vitro antibacterial activity against Klebsiella pneumoniae 8045
Procedure, shortened: (§1)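 Twofold agar dilution in brain-heart infusion agar, test range 200 to 0.005 µg/mL, made from a 2000 µg/mL stock. Organisms grown overnight in BHI broth at 36 °C. About 10⁴ organisms inoculated per plate, then incubated 18 h at 36 °C. MIC taken as the lowest concentration giving no visible growth.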

Staphylococcus aureus [1] = test: In vitro antibacterial activity against Staphylococcus aureus ATCC 6538P; procedure, shortened: as §1
Acinetobacter sp. = test: In vitro antibacterial activity against Acinetobacter species CMX669; procedure, shortened: as §1
[2] = system: Staphylococcus epidermidis; test: In vitro antibacterial activity against Staphylococcus epidermidis 3519; procedure, shortened: as §1
Staphylococcus aureus [3] = test: In vitro antibacterial activity against Staphylococcus aureus CMX 686B; procedure, shortened: as §1
Enterococcus faecium = test: In vitro antibacterial activity against Streptococcus faecium ATCC 8043; procedure, shortened: as §1
Streptococcus pyogenes = test: In vitro antibacterial activity against Streptococcus pyogenes 930; procedure, shortened: as §1
Pseudomonas aeruginosa [4] = test: In vitro antibacterial activity against Pseudomonas aeruginosa K799/WT; procedure, shortened: as §1
Pseudomonas aeruginosa [5] = test: compound was evaluated in vitro for the antibacterial activity against Pseudomonas aeruginosa 5007; procedure, shortened: as §1
Escherichia coli = test: In vitro antibacterial activity against Escherichia coli Juhl; procedure, shortened: as §1
Klebsiella aerogenes = test: In vitro antibacterial activity against Enterobacter aerogenes ATCC 13048; procedure, shortened: as §1
Pseudomonas aeruginosa [6] = test: In vitro antibacterial activity against Pseudomonas aeruginosa 5007; procedure, shortened: as §1
Mus musculus [7] = test: In vivo dose(sc) inhibiting systemic infections caused by Staphylococcus aureus NCTC 10649 in mice.
Procedure, shortened: (§2)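 CF-1 female mice, about 20 g. Infected ip with 0.5 mL of an 18-h BHI culture diluted in 5% hog gastric mucin to 100× LD₅₀. LD₅₀ set by 10-fold dilutions (Reed–Muench, day 6). Compound given in water or dilute NaOH, sc or po, total dose split at 1 and 5 h post-infection. At least 3 dose levels, 10 mice each. Deaths followed 6 days. ED₅₀ from day-6 cumulative mortality by trimmed Logit, with 95% confidence limits.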

Mus musculus [8] = test: In vivo dose(po) inhibiting systemic infections caused by Staphylococcus aureus NCTC 10649 in mice.; procedure, shortened: as §2
Mus musculus [9] = test: In vivo dose(po) inhibiting systemic infections caused by Pseudomonas aeruginosa 5007 in mice.; procedure, shortened: as §2
Mus musculus [10] = test: In vivo dose(sc) inhibiting systemic infections caused by Pseudomonas aeruginosa 5007 in mice.; procedure, shortened: as §2
Mus musculus [11] = test: In vivo antibacterial activity against systemic infection caused by Staphylococcus aureus NCTC 10649 in mice.; procedure, shortened: as §2
Mus musculus [12] = test: In vivo antibacterial activity against systemic infection caused by Pseudomonas aeruginosa 5007 in mice.; procedure, shortened: as §2
Mus musculus [13] = test: In vivo antibacterial activity against systemic infection caused by Escherichia coli Juhl in mice.; procedure, shortened: as §2
Mus musculus [14] = test: In vivo dose(po) inhibiting systemic infections caused by Escherichia coli Juhl in mice.; procedure, shortened: as §2
Mus musculus [15] = test: In vivo dose(sc) inhibiting systemic infections caused by Escherichia coli Juhl in mice.; procedure, shortened: as §2

Row | Structure (SMILES) | MIC (Klebsiella pneumoniae) | MIC (Staphylococcus aureus [1]) | MIC (Acinetobacter sp.) | MIC [2] | MIC (Staphylococcus aureus [3]) | MIC (Enterococcus faecium) | MIC (Streptococcus pyogenes) | MIC (Pseudomonas aeruginosa [4]) | MIC (Escherichia coli) | MIC (Klebsiella aerogenes) | MIC (Pseudomonas aeruginosa [6]) | ED50 (Mus musculus [7]) | ED50 (Mus musculus [8]) | ED50 (Mus musculus [9]) | ED50 (Mus musculus [10]) | MIC (Mus musculus [11]) | MIC (Mus musculus [12]) | other results
1 | CN1CCN(c2nc3c(cc2F)c(=O)c(C(=O)O)cn3-c2ccc(F)cc2)CC1 | 0.1 µg/mL (≈ 0.25 µM) | 0.2 µg/mL (≈ 0.5 µM) | 0.2 µg/mL (≈ 0.5 µM) | 0.39 µg/mL (≈ 0.974 µM) | 0.2 µg/mL (≈ 0.5 µM) | 3.1 µg/mL (≈ 7.74 µM) | 3.1 µg/mL (≈ 7.74 µM) | 1.56 µg/mL (≈ 3.9 µM) | 0.2 µg/mL (≈ 0.5 µM) | 0.2 µg/mL (≈ 0.5 µM) |  |  |  |  |  |  |  | MIC (Pseudomonas aeruginosa [5]): 1.56 µg/mL (≈ 3.9 µM)
2 | O=C(O)c1cn(-c2ccccc2)c2nc(N3CCNCC3)c(F)cc2c1=O | 0.1 µg/mL (≈ 0.271 µM) | 1.56 µg/mL (≈ 4.23 µM) | 1.56 µg/mL (≈ 4.23 µM) | 1.56 µg/mL (≈ 4.23 µM) | 1.56 µg/mL (≈ 4.23 µM) | 50 µg/mL (≈ 136 µM) | 6.2 µg/mL (≈ 16.8 µM) | 1.56 µg/mL (≈ 4.23 µM) | 0.2 µg/mL (≈ 0.543 µM) | 0.39 µg/mL (≈ 1.06 µM) | 1.56 µg/mL (≈ 4.23 µM) |  |  |  |  |  |  | 
3 | O=C(O)c1cn(-c2ccc(F)cc2F)c2nc(N3CCNCC3)c(F)cc2c1=O | 0.05 µg/mL (≈ 0.124 µM) | 0.2 µg/mL (≈ 0.495 µM) | 0.39 µg/mL (≈ 0.965 µM) | 0.39 µg/mL (≈ 0.965 µM) | 0.2 µg/mL (≈ 0.495 µM) | 0.78 µg/mL (≈ 1.93 µM) | 0.78 µg/mL (≈ 1.93 µM) | 0.39 µg/mL (≈ 0.965 µM) | 0.05 µg/mL (≈ 0.124 µM) | 0.2 µg/mL (≈ 0.495 µM) | 0.39 µg/mL (≈ 0.965 µM) | 0.6 mg/kg | 2.4 mg/kg | 7 mg/kg | 4.6 mg/kg | 0.12 µg/mL (≈ 0.297 µM) | 0.39 µg/mL (≈ 0.965 µM) | 
4 | O=C(O)c1cn(-c2ccc(F)cc2)c2nc(N3CCNCC3)c(F)cc2c1=O | 0.1 µg/mL (≈ 0.259 µM) | 0.39 µg/mL (≈ 1.01 µM) | 0.39 µg/mL (≈ 1.01 µM) | 0.78 µg/mL (≈ 2.02 µM) | 0.39 µg/mL (≈ 1.01 µM) | 3.1 µg/mL (≈ 8.02 µM) | 1.56 µg/mL (≈ 4.04 µM) | 0.39 µg/mL (≈ 1.01 µM) | 0.05 µg/mL (≈ 0.129 µM) | 0.1 µg/mL (≈ 0.259 µM) |  | 1.6 mg/kg | 7.5 mg/kg | 19.9 mg/kg | 6.9 mg/kg | 0.25 µg/mL (≈ 0.647 µM) | 0.39 µg/mL (≈ 1.01 µM) | MIC (Mus musculus [13]): 0.05 µg/mL (≈ 0.129 µM); ED50 (Mus musculus [14]): 2.8 mg/kg; ED50 (Mus musculus [15]): 1 mg/kg; MIC (Pseudomonas aeruginosa [5]): 0.39 µg/mL (≈ 1.01 µM)
5 | CN1CCN(c2nc3c(cc2F)c(=O)c(C(=O)O)cn3-c2ccc(F)cc2F)CC1 | 0.39 µg/mL (≈ 0.932 µM) | 0.2 µg/mL (≈ 0.478 µM) | 0.39 µg/mL (≈ 0.932 µM) | 0.39 µg/mL (≈ 0.932 µM) | 0.2 µg/mL (≈ 0.478 µM) | 1.56 µg/mL (≈ 3.73 µM) | 1.56 µg/mL (≈ 3.73 µM) | 3.1 µg/mL (≈ 7.41 µM) | 0.39 µg/mL (≈ 0.932 µM) | 0.39 µg/mL (≈ 0.932 µM) | 3.1 µg/mL (≈ 7.41 µM) |  |  |  |  |  |  | 
6 | NC1CCN(c2nc3c(cc2F)c(=O)c(C(=O)O)cn3-c2ccc(F)cc2)C1 (stereo not given) | 0.05 µg/mL (≈ 0.129 µM) | 0.5 µg/mL (≈ 1.29 µM) | 0.1 µg/mL (≈ 0.259 µM) | 0.1 µg/mL (≈ 0.259 µM) | 0.1 µg/mL (≈ 0.259 µM) | 0.39 µg/mL (≈ 1.01 µM) | 0.2 µg/mL (≈ 0.518 µM) | 0.2 µg/mL (≈ 0.518 µM) | 0.05 µg/mL (≈ 0.129 µM) | 0.1 µg/mL (≈ 0.259 µM) | 0.1 µg/mL (≈ 0.259 µM) | 0.5 mg/kg | 1.6 mg/kg | 18.2 mg/kg | 7.4 mg/kg | 0.06 µg/mL (≈ 0.155 µM) | 0.1 µg/mL (≈ 0.259 µM) | 
7 | CC1CN(c2nc3c(cc2F)c(=O)c(C(=O)O)cn3-c2ccc(F)cc2)CCN1 (stereo not given) | 0.02 µg/mL (≈ 0.05 µM) | 0.39 µg/mL (≈ 0.974 µM) | 0.2 µg/mL (≈ 0.5 µM) | 0.78 µg/mL (≈ 1.95 µM) | 0.78 µg/mL (≈ 1.95 µM) | 6.2 µg/mL (≈ 15.5 µM) | 3.1 µg/mL (≈ 7.74 µM) | 1.56 µg/mL (≈ 3.9 µM) | 0.05 µg/mL (≈ 0.125 µM) | 12.5 µg/mL (≈ 31.2 µM) | 1.56 µg/mL (≈ 3.9 µM) |  |  |  |  |  |  | 
8 | O=C(O)c1cn(-c2ccc(F)cc2)c2nc(N3CCC(O)C3)c(F)cc2c1=O (stereo not given) | 0.1 µg/mL (≈ 0.258 µM) | 0.05 µg/mL (≈ 0.129 µM) | 0.39 µg/mL (≈ 1.01 µM) | 0.2 µg/mL (≈ 0.516 µM) | 0.05 µg/mL (≈ 0.129 µM) | 1.56 µg/mL (≈ 4.03 µM) | 0.78 µg/mL (≈ 2.01 µM) | 3.1 µg/mL (≈ 8 µM) | 0.39 µg/mL (≈ 1.01 µM) | 0.39 µg/mL (≈ 1.01 µM) | 3.1 µg/mL (≈ 8 µM) |  |  |  |  |  |  | 
9 | CC1CN(c2nc3c(cc2F)c(=O)c(C(=O)O)cn3-c2ccc(F)cc2F)CCN1 (stereo not given) | 0.2 µg/mL (≈ 0.478 µM) | 0.2 µg/mL (≈ 0.478 µM) | 0.39 µg/mL (≈ 0.932 µM) | 0.78 µg/mL (≈ 1.86 µM) | 0.39 µg/mL (≈ 0.932 µM) | 3.1 µg/mL (≈ 7.41 µM) | 1.56 µg/mL (≈ 3.73 µM) | 1.56 µg/mL (≈ 3.73 µM) | 0.1 µg/mL (≈ 0.239 µM) | 3.1 µg/mL (≈ 7.41 µM) | 1.56 µg/mL (≈ 3.73 µM) |  |  |  |  |  |  | MIC (Mus musculus [13]): 0.1 µg/mL (≈ 0.239 µM); ED50 (Mus musculus [14]): 3.9 mg/kg; ED50 (Mus musculus [15]): 1.4 mg/kg
10 | CN1CCN(c2cc3c(cc2F)c(=O)c(C(=O)O)cn3-c2ccc(F)cc2)CC1.Cl [DIFLOXACIN HYDROCHLORIDE] | 0.1 µg/mL | 0.2 µg/mL | 0.78 µg/mL | 0.39 µg/mL | 0.2 µg/mL | 1.56 µg/mL | 1.56 µg/mL | 1.56 µg/mL | 0.2 µg/mL | 0.78 µg/mL | 0.78 µg/mL |  |  |  |  |  |  | 
11 | CCn1cc(C(=O)O)c(=O)c2cc(F)c(N3CCNCC3)cc21 [NORFLOXACIN] | 0.1 µg/mL (≈ 0.313 µM) | 0.78 µg/mL (≈ 2.44 µM) | 6.2 µg/mL (≈ 19.4 µM) | 1.56 µg/mL (≈ 4.89 µM) | 0.78 µg/mL (≈ 2.44 µM) | 0.78 µg/mL (≈ 2.44 µM) | 3.1 µg/mL (≈ 9.71 µM) | 0.39 µg/mL (≈ 1.22 µM) | 0.1 µg/mL (≈ 0.313 µM) | 0.2 µg/mL (≈ 0.626 µM) | 0.39 µg/mL (≈ 1.22 µM) |  |  |  |  |  |  | 
12 | Cl.O=C(O)c1cn(-c2ccc(F)cc2)c2cc(N3CCNCC3)c(F)cc2c1=O [SARAFLOXACIN HYDROCHLORIDE] | 0.02 µg/mL | 0.2 µg/mL | 0.2 µg/mL | 0.39 µg/mL | 0.2 µg/mL | 1.56 µg/mL | 0.78 µg/mL | 0.39 µg/mL | 0.05 µg/mL | 0.2 µg/mL | 0.39 µg/mL | 1.6 mg/kg | 6.5 mg/kg | 21.4 mg/kg | 1.6 mg/kg | 0.12 µg/mL | 0.39 µg/mL | MIC (Mus musculus [13]): 0.05 µg/mL; ED50 (Mus musculus [14]): 4.3 mg/kg; ED50 (Mus musculus [15]): 0.6 mg/kg
